Measured values from different studies.
Lines come from different studies, so protocols differ.
Organism: Plasmodium falciparum
Read-out: parasite growth

Compound | technique | strain | time | setting | EC50 [µM]
CCN(CC)CCCC(C)Nc1ccnc2cc(Cl)ccc12 (centres unmarked) | SYBR Green | TM90 | 72 h | drug-resistant strain, blood stage | 0.089
Cc1c2oc3c(C)ccc(C(=O)N[C@@H]4C(=O)N[C@H](C(C)C)C(=O)N5CCC[C@H]5C(=O)N(C)CC(=O)N(C)[C@@H](C(C)C)C(=O)O[C@@H]4C)c3nc-2c(C(=O)N[C@@H]2C(=O)N[C@H](C(C)C)C(=O)N3CCC[C@H]3C(=O)N(C)CC(=O)N(C)[C@@H](C(C)C)C(=O)O[C@@H]2C)c(N)c1=O | SYBR Green | 3D7 | – | blood stage | 1
CN1CCN(S(=O)(=O)c2ccc(-c3ccc4ncnc(Nc5ccc(OCc6cccc(F)c6)c(Cl)c5)c4c3)cc2)CC1 | SYBR Green | W2 | – | drug-resistant strain, blood stage | 0.044
COc1cc2[nH]c(C)c(-c3ccc(Oc4ccc(OC(F)(F)F)cc4)cc3)c(=O)c2cc1Cl | SYBR Green | TM90 | 72 h | drug-resistant strain, blood stage | 0.001
CN1CCCN(S(=O)(=O)c2ccc(-c3ccc4ncnc(Nc5ccc(OCc6cccc(F)c6)c(Cl)c5)c4c3)cc2)CC1 | SYBR Green | W2 | – | drug-resistant strain, blood stage | 0.052
COc1ccc(-n2ccnc2SCC(=O)Nc2cccc(C(F)(F)F)c2)c(OC)c1 | SYBR Green | 3D7 | – | – | 0.0885
Cc1cc(N[C@H]2CCc3ccc(Cl)cc3C2)n2nc(C(C)(F)F)nc2n1 | – | HB3 | – | drug-resistant strain, blood stage | 0.00047
N#Cc1c(F)cccc1N1CCN(c2ccc(O)cc2)CC1 | SYBR Green | 3D7 | 72 h | – | > 12.5
COc1cc2[nH]c(C)c(-c3ccccc3)c(=O)c2cc1Cl | – | W2 | – | drug-resistant strain, blood stage | 0.0262
Cc1cc(Nc2ccc(Cl)c(Cl)c2)n2nc(C)nc2n1 | SYBR Green | 3D7 | – | – | 0.106
Cc1cc(NC2Cc3cc(F)c(F)cc3C2)n2nc(C(C)(F)F)nc2n1 | – | DD2 | – | drug-resistant strain, blood stage | 0.043
